Experimental data from different studies.
Lines come from different studies, so protocols differ.
Organism: Plasmodium falciparum
Effect on: parasite growth

| SMILES | technique | strain | time | setting | IC50 |
| --- | --- | --- | --- | --- | --- |
| CCN(CC)CCCC(C)Nc1ccnc2cc(Cl)ccc12 (stereo not shown) | ELISA | DD2 | – | drug-resistant strain, blood stage | 262 nM |
| COC1=CC(c2ccc[nH]2)=NC1=Cc1ccc(CCCCCCCCCCCCO)[nH]1 | – | DD2 | – | drug-resistant strain, blood stage | 23 nM |
| CCN(CC)CCCC(C)Nc1ccnc2cc(Cl)ccc12 (stereo not shown) | – | W2 | 72 h | drug-resistant strain | 360 nM |
| CCCCCCCCCCOc1cc2c(O)c(C(=O)OCC)cnc2cc1OCC | SYBR Green | HB3 | – | blood stage | < 5.7 nM |
| NCCCNc1nc2cc(Br)ccc2n1Cc1ccccc1 | – | K1 | – | drug-resistant strain, blood stage | 1010 nM |
| OC(c1cc(C(F)(F)F)nc2c(C(F)(F)F)cccc12)C1CCCCN1 (stereo not shown) | – | – | – | blood stage | 37.2 nM |
| COC1=CC(c2ccc[nH]2)=NC1=Cc1ccc(CCCCCCCCCCCO)[nH]1 | – | 7G8 | – | drug-resistant strain, blood stage | 93 nM |
| CCN(CC)CCCC(C)Nc1ccnc2cc(Cl)ccc12 (stereo not shown) | – | W2 | 72 h | drug-resistant strain, blood stage | 0.155 µg/mL |
| CC1=C(C)C(c2ccc[nH]2)=NC1=Cc1ccc(CCCCCCCCCC(C)O)[nH]1 (stereo not shown) | – | 7G8 | – | drug-resistant strain, blood stage | 627 nM |
| NC1CCN(c2nc3cc(Cl)ccc3n2Cc2ccccc2)CC1 | – | K1 | – | drug-resistant strain, blood stage | 14 nM |
| COC1=CC(c2ccc[nH]2)=NC1=Cc1ccc(CCCCCCCCCCO)[nH]1 | – | 7G8 | – | drug-resistant strain, blood stage | 168 nM |
| NC(N)=NC(=O)c1cc(C#Cc2ccc(C(F)(F)F)c(C(=O)Nc3ccccn3)c2)cc(C(F)(F)F)c1 | – | K1 | – | drug-resistant strain, blood stage | 19 nM |
| CCN(CC)CCCC(C)Nc1ccnc2cc(Cl)ccc12 (stereo not shown) | – | DD2 | – | drug-resistant strain | 102 nM |
| FC(F)(F)c1ccc2c(c1)nc(N1CCNCC1)n2Cc1ccccc1 | – | K1 | – | drug-resistant strain, blood stage | 415 nM |
| CCc1ccc(C2=NC(=Cc3ccc(CCCCCCCCCC(C)O)[nH]3)C(OC)=C2)[nH]1 (stereo not shown) | – | 7G8 | – | drug-resistant strain, blood stage | 24 nM |
| CCN(CC)CCCC(C)Nc1ccnc2cc(Cl)ccc12 (stereo not shown) | – | W2 | – | drug-resistant strain | 310 nM |
| CCN(CC)CCCC(C)Nc1ccnc2cc(Cl)ccc12 (stereo not shown) | – | D6 | – | blood stage | 0.014 µg/mL |
| COC1=CC(c2ccco2)=NC1=Cc1ccc(CCCCCCCCCC(C)O)[nH]1 (stereo not shown) | – | DD2 | – | drug-resistant strain, blood stage | > 2500 nM |
| COc1cc(CO)c(-c2ccc3c(c2O)[C@@H](C)N[C@H](C)C3)c2cccc(O)c12 | SYBR Green | W2 | – | drug-resistant strain, blood stage | 303 nM |
| NCCNc1nc2cc(Cl)ccc2n1Cc1ccccc1 | – | K1 | – | drug-resistant strain, blood stage | 339 nM |
| CCN(CC)CCCC(C)Nc1ccnc2cc(Cl)ccc12 (stereo not shown) | – | 3D7 | – | blood stage | 11 nM |
| CCN(CC)CCCC(C)Nc1ccnc2cc(Cl)ccc12 (stereo not shown) | – | 7G8 | – | drug-resistant strain, blood stage | 63 nM |
| C[C@@H]1CC[C@H]2[C@@H](C)C(=O)O[C@@H]3O[C@@]4(C)CC[C@@H]1[C@]32OO4 | – | D6 | – | blood stage | 0.005 µg/mL |
| COC1=CC(c2cccn2C)=NC1=Cc1ccc(CCCCCCCCCC(C)O)[nH]1 (stereo not shown) | – | 7G8 | – | drug-resistant strain, blood stage | 1000 nM |
| CCN(CC)CCCC(C)Nc1ccnc2cc(Cl)ccc12 (stereo not shown) | – | K1 | – | drug-resistant strain, blood stage | 280 nM |
